# Screening data deposited in PubChem BioAssay by several laboratories.
# This is a sample that favours compounds with a hit; in the whole collection about 5.1% have one here.
# STAT3 act: IL-6 driven STAT3 reporter potentiators, primary screen, U3A cells, luciferase, luminescence, MLSCN library. IL-6 STAT3-luciferase reporter; 100% = signal with IL-6 EC80 alone. activation (% of control), % at 5.6 µM. 190,000 tested, 0.91% active. AID 871, 2007;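 active means activation above the screen-wide mean of compound activation plus 3 SD, cut at about 130% in these data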;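 further: 0% = background luminescence of wells with medium and substrate only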
#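 Material: human U3A cells carrying STAT3-luciferase construct. Measured by: reporter luminescence signal. Timing: compound 1 h, then IL-6 6 h at 37 °C.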
# STAT1 activator: STAT1 signaling activators, primary screen, cell-based, HTS, luciferase reporter. activation (% of control), % at 5.5 µM. NIH 3T3 STAT1-luciferase reporter, IFN-gamma, luminescence; 100% = IFN-gamma alone, no compound. 200,000 tested, 2.6% active. AID 932, 2007;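 active means activation above the screen-wide mean activation plus 3 SD, cut at about 130% in these data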;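 further: raw ratio to IFN-gamma control signal so 100% means no change and 0% no light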
# STAT3 inh: IL-6 driven STAT3 reporter inhibitors, primary screen, U3A cells, luciferase, luminescence, MLSCN library | AID 862, 2007 | 190,000 tested, 0.89% active | inhibition, % at 5.5 µM | IL-6 STAT3-luciferase reporter; host cell line lacks STAT1;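 active means inhibition above the mean inhibition across all screened compounds plus 3 SD, cut at about 44% in these data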;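 further: 0% = DMSO only wells and 100% = 100 µM nifuroxazide control wells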
# STAT1 inh: STAT1 signaling inhibitors, primary screen, cell-based, HTS, luciferase reporter | AID 920, 2007 | inhibition, % at 5.5 µM | NIH 3T3 STAT1-luciferase reporter, IFN-gamma, luminescence | 200,000 tested, 0.35% active;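 active means inhibition above a set limit, the mean inhibition across all tested compounds plus 3 SD, cut at about 34% in these data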;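 further: 0% = IFN-gamma with DMSO and 100% = IFN-gamma with 300 µM nifuroxazide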
# NF-kB expr up: activators of NF-kB expression in neurons, primary screen, cell-based, HTS. human neuronal cells, NF-kB reporter expression; hits give high values. fold change at 12.5 µM. 190,000 tested, 1.6% active; in the data active means fold change above about 3.3
# APP 5'UTR act: activators of APP 5'UTR luciferase reporter, primary screen, SH-SY5Y cells | 190,000 tested, 1% active | SH-SY5Y APP 5'UTR luciferase reporter, luminescence; zero percent = DMSO vehicle wells | activation, % at 2 µM;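 active means activation above a set limit, based on mean plus 3 SD of controls, cut at about 140% in these data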
# Starred values were filed as active, the others as inactive; . = no result shown.
SMILES,STAT3 act,STAT1 activator,STAT3 inh,STAT1 inh,NF-kB expr up,APP 5'UTR act
Nc1ccc(O)cc1C(=O)OCC(=O)c1ccc(C2CCCCC2)cc1,69,107,39,-8,6.8*,-49
Cc1nnc(SCc2cc(=O)[nH]c(Nc3nc(C)c4ccccc4n3)n2)s1,97,105,3,-5,.,-5
COc1cccc(NC(=S)N/N=C2\CC3CCC2(C)C3(C)C)c1 (configuration not stated),105,129*,-4,-32,1.4,60
O=C(CCc1nc2ccccc2[nH]1)Nc1ccccc1F,.,100,.,-1,1.2,-8
CS(=O)(=O)c1ccc(C(=O)N2CCN(Cc3ccccc3)CC2)cc1,99,105,7,-5,1.1,12
CSc1ccc(/C=C/c2ccc3cccc(O)c3n2)cc1,89,106,15,-7,6.2*,173*
CCO[C@@H]1OC(C(=O)NCc2ccccc2)=C[C@H](c2ccc(C(F)(F)F)cc2)[C@H]1CCCO,.,111,.,-10,1.1,16
O=C(Nc1nccs1)c1ccc(-c2cccc([N+](=O)[O-])c2)o1,92,143*,15,-50,1.4,59
Cc1ccc2nc(NC(=O)CCCC(=O)O)sc2c1,36,51,80*,51*,0.28,-60
COc1ccccc1-c1cc(C(F)(F)F)nc(S(=O)(=O)CCCC(=O)NC(C)C)n1,93,79,11,23,0.92,5
c1ccc(-c2noc(COc3ccc4c(c3)OCO4)n2)cc1,109,125,-11,-27,4.1*,100
O=C(Nc1ccc(Cl)cc1C(=O)N1CCOCC1)c1cccc([N+](=O)[O-])c1,105,107,-8,-8,1.4,9
COc1ccc(COc2cc(-c3cccc(OC)c3)nc3ccc(NC(C)=O)cc23)cc1,101,105,-4,-5,1,0
O=C1c2ccccc2C(=O)N1CCCc1c[nH]c2ccc(Cl)cc12,86,108,20,-9,0.84,-2
COc1ccc(N/C=C/C(=O)c2ccc(Cl)cc2)cc1,104,140*,-4,-45,1,152*
CCCCc1ccc(-c2ccc(Br)cc2O)nc1,82,140*,26,-43,5.5*,29
CCC(=O)Nc1nc2ccc3nc(C)sc3c2s1,102,149*,7,-54,3.5*,28
COc1ccc(C(=O)NCc2nnc(SCC(=O)Nc3ccccc3OC)n2C)cc1,100,97,8,2,0.92,5
Cn1c(=O)oc2cc(S(=O)(=O)NCCC(=O)N3CC=C(c4ccccc4)CC3)ccc21,91,92,16,9,0.87,-8
COc1cc(CC(=O)N(c2ccccc2)c2nc(C)cs2)cc(OC)c1OC,108,90,0,9,1.1,-7
COc1ccc(C2=NOC(CN3C(=O)c4ccccc4S3(=O)=O)C2)cc1 (configuration not stated),90,148*,15,-50,5.5*,137*
CCc1ccc(-c2ccc(SCC(=O)Nc3nnc(C)s3)nn2)cc1,85,119,23,-22,3,85
CCc1c(C)sc(NC(=O)C2CC2c2ccccc2)c1C(N)=O (configuration not stated),134*,107,-33,-8,1.5,4
C=CCN=c1scc(-c2ccc(F)cc2)n1/N=C/c1ccccn1,100,120,-5,-22,3.3*,47
COc1ccc(N2C(=O)C3CCCN3C2c2ccccc2OC)cc1 (configuration not stated),97,93,12,7,1.2,-6
SMILES,STAT3 act,STAT1 activator,STAT3 inh,STAT1 inh,NF-kB expr up,APP 5'UTR act
CCN(CC)S(=O)(=O)c1ccc(Cl)c(C(=O)Nc2cc(C)nn2-c2ccccc2)c1,90,88,14,14,0.87,-3
O=C(N/N=C/c1cccc(F)c1)c1ccc(Cl)cc1,96,138*,10,-41,2.7,20
Cc1ccc(CN2C(=O)CCC2C(=O)NCCN(CC(C)C)CC(C)C)cc1 (configuration not stated),99,105,4,-5,0.87,4
CC(=O)c1c(C)[nH]c(C(=O)OCC(=O)N(C)C)c1C,109,106,-10,-7,1.5,15
Fc1ccccc1NC(=S)N1CCN(Cc2ccccc2)CC1,97,102,6,-2,0.97,-7
O=C(/C=C\c1ccc(-c2cccc([N+](=O)[O-])c2)o1)N1CCOCC1,104,129*,-2,-33,1,18
Cc1ccc(NC(=O)Cn2ccc([N+](=O)[O-])n2)cc1C,90,106,16,-10,1.2,-14
CC/C(=N\NC(=O)c1c(-c2ccccc2)noc1C)c1ccc(C)o1,84,92,18,8,1.1,4
COc1cccc(-c2nn(-c3ccccc3)cc2CN2CCCO2)c1,94,100,12,0,0.87,10
COc1ccc(-c2cc(-c3cc(C)ccc3O)[nH]n2)cc1,140*,146*,-42,-53,18*,62
CC(C)(C)N1CC(C(=O)O)CC1=O (configuration not stated),108,102,-7,-4,1.2,-5
CCN(C(=O)COC(=O)C1CCN(S(=O)(=O)c2cccs2)CC1)c1ccccc1,100,106,0,-6,1.2,-4
CCCN1C(=O)/C(=C\C=C2/Sc3ccccc3N2CC)SC1=S,92,101,11,-1,1.3,0
COc1ccc(-n2c(C)cc(C(=O)CCl)c2C)cc1,105,84,-4,16,3.9*,-44
Brc1c(CSc2nc3ccccc3o2)nc2ncccn12,102,134*,2,-37,2.5,37
COc1ccc(-c2cn3c(n2)CCC3)cc1,108,129*,-4,-32,2.3,36
Cc1ccc(C(=O)/C=C\Nc2ccc(C)c(C)c2)cc1,96,136*,6,-39,2.4,170*
O=C(COc1ccc(CO)cc1Cl)Nc1ccc(F)cc1,78,136*,32,-39,7.7*,.
Cc1cccc(OCCN2CSC(=S)N(C)C2)c1,99,97,5,3,1.7,12
Cc1c(Cl)ccc2c(C(=O)NCCN3CCCCC3)cc(-c3ccccn3)nc12,134*,116,-42,-20,0.98,13
COc1ccc(/C=N/OC(=O)Nc2ccccc2OC)cc1,75,107,33,-8,6.3*,92
c1ccc(-c2ccc(-c3nc(-c4ccncc4)no3)cc2)cc1,94,136*,12,-37,6.8*,177*
COc1ccc(C(=O)C[n+]2cc(-c3ccc(OC)cc3)n3c2CCCC3)cc1,97,86,5,14,0.82,16
CCn1cc(C(=O)OCC(=O)c2cc(C)n(-c3ccccc3F)c2C)c(=O)c2ccc(C)nc21,102,100,-2,0,1,1
